Experimental data taken from ChEMBL document CHEMBL1130216, “Design, synthesis, and dopamine receptor modulating activity of diketopiperazine peptidomimetics of L-prolyl-L-leucylglycinamide” (J Med Chem, 1997).
Where a SMILES comes first, the peptide text is derived from it.

What was measured:
[1] = biological target: D(2) dopamine receptor (Bos taurus) (UniProt P20288); assay: Percentage of receptor in the low affinity form for the compound to Dopamine receptor D2 in absence of Gpp(NH)p; type: functional
D(2) dopamine receptor (Bos taurus), sequence (P20288 whole entry): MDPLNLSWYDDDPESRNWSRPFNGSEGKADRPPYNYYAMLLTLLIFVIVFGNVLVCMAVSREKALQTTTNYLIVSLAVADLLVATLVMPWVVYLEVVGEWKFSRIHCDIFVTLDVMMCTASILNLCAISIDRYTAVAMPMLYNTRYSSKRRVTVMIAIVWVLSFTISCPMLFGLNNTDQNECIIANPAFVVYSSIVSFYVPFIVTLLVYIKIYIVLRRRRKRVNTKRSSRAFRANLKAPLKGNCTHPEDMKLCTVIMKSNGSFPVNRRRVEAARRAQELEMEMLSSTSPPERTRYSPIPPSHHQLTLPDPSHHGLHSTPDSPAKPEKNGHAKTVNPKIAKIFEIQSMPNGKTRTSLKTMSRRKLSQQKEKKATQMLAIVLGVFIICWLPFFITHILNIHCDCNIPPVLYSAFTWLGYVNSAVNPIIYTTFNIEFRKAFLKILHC
Procedure, shortened: (§1)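 Bovine striatal membranes (150-200 µg protein) were incubated with 0.2 nM [3H]spiroperidol and varying N-propylnorapomorphine, with or without 100 µM Gpp(NH)p and 100 nM peptidomimetic, plus 50 nM ketanserin, for 1 h at 22 °C, then GF/B filtered. Nonspecific binding was set with 1.0 µM (+)-butaclamol. A two-site fit gave high/low-affinity fractions; Ki values came via Cheng-Prusoff. Mean ± SEM of 3-4 experiments.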

[2] = biological target: D(2) dopamine receptor (Bos taurus) (UniProt P20288); assay: Percentage of receptor in the low affinity form for the compound to Dopamine receptor D2 in presence of Gpp(NH)p; type: functional; procedure, shortened: as §1
[3] = biological target: D(2) dopamine receptor (Bos taurus) (UniProt P20288); assay: Percentage of receptor in the high affinity form for the compound to Dopamine receptor D2 in absence of Gpp(NH)p; type: functional; procedure, shortened: as §1
[4] = biological target: D(2) dopamine receptor (Bos taurus) (UniProt P20288); assay: Percentage of receptor in the high affinity form for the compound to Dopamine receptor D2 in presence of Gpp(NH)p; type: functional; procedure, shortened: as §1
[5] = biological target: D(2) dopamine receptor (Bos taurus) (UniProt P20288); assay: Percentage of receptor in the high affinity form for the compound to Dopamine receptor D2 in presence of Gpp(NH)p (pre treated with 1 uM); type: functional
[6] = biological target: D(2) dopamine receptor (Bos taurus) (UniProt P20288); assay: Percentage of receptor in the low affinity form for the compound in absence of Gpp(NH)p (Pre treated with 1 uM) to Dopamine receptor D2
[7] = biological target: D(2) dopamine receptor (Bos taurus) (UniProt P20288); assay: Percentage of receptor in the low affinity form for the compound to Dopamine receptor D2 in presence of Gpp(NH)p (pre treated with 1 uM)
[8] = biological target: D(2) dopamine receptor (Bos taurus) (UniProt P20288); assay: Percentage of receptor in the high affinity form for the compound in absence of Gpp(NH)p (Pre treated with 1 uM) to Dopamine receptor D2

RL [1] [%] | RL [2] [%] | RH [3] [%] | RH [4] [%] | RH [5] [%] | RL [6] [%] | RL [7] [%] | RH [8] [%] | SMILES
43.8 | 81.2 | 56.2 | 18.8 |  |  |  |  | CC(C)C[C@@H](C(=O)NCC(N)=O)N1CC(=O)N2CCC[C@H]2C1=O
55 | 78 | 46 | 22 |  |  |  |  | NC(=O)CN1CC[C@@H](N2CC(=O)N3CCC[C@H]3C2=O)C1=O
51 | 81.5 | 49 | 18.5 |  |  |  |  | NC(=O)[C@H]1CS[C@@H]2C[C@@H](N3CC(=O)N4CCC[C@H]4C3=O)C(=O)N12
51 | 82 | 49 | 19 | 32 | 41 | 72 | 61 | CC(C)C[C@H](NC(=O)[C@@H]1CCCN1)C(=O)NCC(N)=O (H-Pro-Leu-Gly-NH2)
